Test results as given in ChEMBL document CHEMBL1148722, “Discovery and optimization of p38 inhibitors via computer-assisted drug design” (J Med Chem, 2007).
Blank lines part the entries; values can stand above or below the compound they belong to.

Tests used:
Blood = test: Inhibition of LPS-induced TNFalpha production in human whole blood; assay type: functional, tissue-based
Method in brief: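 Fresh heparinized human whole blood was preincubated 30 min at 37 °C with serially diluted compound in type AB serum. It was then stimulated with E. coli LPS 0111:B4 (50 ng/mL final) for 5 h at 37 °C. Plasma TNFα was measured by ELISA, DELFIA or electrochemiluminescence against an on-plate standard curve. EC50 came from cross-plate duplicate 11-point curves fitted to a 4-parameter logistic, as the geometric mean over ≥3 donors.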

[1] = biological target: Mitogen-activated protein kinase 9 (Homo sapiens, UniProt P45984); test: Inhibition of JNK2
Mitogen-activated protein kinase 9, sequence (P45984 whole entry): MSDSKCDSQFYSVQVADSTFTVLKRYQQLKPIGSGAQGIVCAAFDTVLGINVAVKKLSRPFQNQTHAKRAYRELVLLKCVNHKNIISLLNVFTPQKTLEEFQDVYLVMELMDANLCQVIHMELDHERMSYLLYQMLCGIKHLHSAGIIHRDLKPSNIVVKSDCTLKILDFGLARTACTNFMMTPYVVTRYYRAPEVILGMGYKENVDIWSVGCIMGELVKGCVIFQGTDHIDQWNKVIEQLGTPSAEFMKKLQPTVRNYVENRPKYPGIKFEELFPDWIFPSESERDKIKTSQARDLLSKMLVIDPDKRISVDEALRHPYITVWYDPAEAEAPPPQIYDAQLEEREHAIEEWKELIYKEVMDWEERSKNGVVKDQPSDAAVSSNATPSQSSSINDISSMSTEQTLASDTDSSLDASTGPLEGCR

[2] = biological target: Tyrosine-protein kinase Lyn (Homo sapiens, UniProt P07948); test: Inhibition of Lyn
Tyrosine-protein kinase Lyn, sequence (P07948 whole entry): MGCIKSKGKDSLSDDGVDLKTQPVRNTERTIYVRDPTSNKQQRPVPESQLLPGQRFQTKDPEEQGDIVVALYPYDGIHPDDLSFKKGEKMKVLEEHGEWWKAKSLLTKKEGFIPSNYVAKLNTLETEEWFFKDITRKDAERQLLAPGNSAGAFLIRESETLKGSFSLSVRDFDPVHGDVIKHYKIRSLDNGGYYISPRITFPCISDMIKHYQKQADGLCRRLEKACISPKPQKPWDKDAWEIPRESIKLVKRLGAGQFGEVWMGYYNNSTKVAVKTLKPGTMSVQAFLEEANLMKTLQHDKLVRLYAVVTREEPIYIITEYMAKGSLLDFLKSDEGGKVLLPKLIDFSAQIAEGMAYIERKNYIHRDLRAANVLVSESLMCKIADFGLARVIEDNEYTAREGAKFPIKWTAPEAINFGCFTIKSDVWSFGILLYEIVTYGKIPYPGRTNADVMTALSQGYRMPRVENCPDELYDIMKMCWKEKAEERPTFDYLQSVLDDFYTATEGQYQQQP

Mus musculus [3] = test: Inhibition of LPS-induced TNFalpha production in BALB/c mouse at 10 mg/kg, po; assay type: functional
Method in brief: (§1)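 Female Balb/c mice (~20 g) were gavaged with compound in cremophor about 30 min before i.v. LPS (E. coli 0111:B4, 1.0 µg/mouse) plus D-gal (50 mg/kg) in pyrogen-free saline. After 1 h, blood was taken by cardiac puncture under anaesthesia. Serum TNFα was measured by ELISA in duplicate, and compound level by HPLC.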

Mus musculus [4] = test: Inhibition of LPS-induced TNFalpha production in BALB/c mouse at 3 mg/kg, po; assay type: functional; method in brief: as §1
[5] = Clearance in Sprague-Dawley rat at 1 mg/kg, iv; assay type: ADME, organism-based; set-up: dose 1 mg/kg, route intravenous; settings: in vivo
Method in brief: (§2)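 Male Sprague-Dawley rats, fasted overnight with food returned about 4 h post-dose, three per group. One group got 1 mg/kg as a ~15 s i.v. push via femoral vein catheter at 1 mL/kg. The other got 10 mg/kg by oral gavage at 10 mL/kg. Plasma was analysed by noncompartmental pharmacokinetic methods.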

[6] = Cmax in Sprague-Dawley rat at 10 mg/kg, po; assay type: ADME, organism-based; set-up: dose 10 mg/kg, route oral; settings: in vivo; method in brief: as §2
[7] = Bioavailability in Sprague-Dawley rat at 10 mg/kg, po; assay type: ADME, organism-based; settings: in vivo; method in brief: as §2

SMILES: COc1c(NC(=O)c2cc3cccc(NC(=O)c4ccc(NCCN(C)C)nc4)c3s2)cc(C(C)(C)C)cc1NS(C)(=O)=O
IC50 (Blood): 650 nM

SMILES: COc1c(NC(=O)c2cc3cccc(NC(=O)c4ccc(NCC5CC5)nc4)c3s2)cc(C(C)(C)C)cc1NS(C)(=O)=O
IC50 (Blood): 670 nM

SMILES: COc1c(NC(=O)Nc2ccc(OCCN3CCOCC3)c3ccccc23)cc(C(C)(C)C)cc1NS(C)(=O)=O
IC50 (Blood): 1060 nM

SMILES: COc1c(NC(=O)c2cc3ccccc3n2C)cc(C(C)(C)C)cc1NS(C)(=O)=O
IC50 (Blood): > 10000 nM

SMILES: COc1c(NC(=O)c2cc3ccccc3s2)cc(C(C)(C)C)cc1NS(C)(=O)=O
IC50 (Blood): > 10000 nM

SMILES: COc1c(NC(=O)c2cc3cccc(NC(=O)c4ccc(NCCN(C)C)nc4)c3n2C)cc(C(C)(C)C)cc1NS(C)(=O)=O
IC50 (Blood): 700 nM

SMILES: COc1c(NC(=O)c2cc3c(NC(=O)c4cccnc4)cccc3s2)cc(C(C)(C)C)cc1NS(C)(=O)=O
IC50 (Blood): > 10000 nM

SMILES: COc1c(NC(=O)c2cc3cccc(NC(=O)c4cccnc4)c3s2)cc(C(C)(C)C)cc1NS(C)(=O)=O
IC50 (Blood): 1100 nM
inhibition in vivo at 10 mg/kg (Mus musculus [3]): 60%
clearance [5]: 19 mL/min/kg
Cmax [6]: 5200 ng/mL
bioavailability [7]: 57%

SMILES: Cc1ccc(-n2nc(C(C)(C)C)cc2NC(=O)Nc2ccc(OCCN3CCOCC3)c3ccccc23)cc1 [DORAMAPIMOD]
inhibition in vivo at 10 mg/kg (Mus musculus [3]): 60%
clearance [5]: 1.7 mL/min/kg
Cmax [6]: 10900 ng/mL
bioavailability [7]: 76%

SMILES: COc1c(NC(=O)c2cc3ccccc3[nH]2)cc(C(C)(C)C)cc1NS(C)(=O)=O
IC50 (Blood): > 10000 nM

SMILES: COc1c(NC(=O)c2cc3ccccc3o2)cc(C(C)(C)C)cc1NS(C)(=O)=O
IC50 (Blood): > 10000 nM

SMILES: COc1c(NC(=O)c2cc3cccc(NC(=O)c4cccnc4)c3n2C)cc(C(C)(C)C)cc1NS(C)(=O)=O
IC50 (Blood): 3600 nM
inhibition in vivo at 10 mg/kg (Mus musculus [3]): 60%
clearance [5]: 3 mL/min/kg
Cmax [6]: 9000 ng/mL
bioavailability [7]: 90%

SMILES: COc1c(NC(=O)c2cc3cccc(NC(=O)c4ccc(N(C)C)nc4)c3s2)cc(C(C)(C)C)cc1NS(C)(=O)=O
IC50 (Blood): 2200 nM

SMILES: COc1c(NC(=O)Nc2cccc3ccccc23)cc(C(C)(C)C)cc1NS(C)(=O)=O
IC50 (Blood): > 10000 nM

SMILES: CNc1ccc(C(=O)Nc2cccc3cc(C(=O)Nc4cc(C(C)(C)C)cc(NS(C)(=O)=O)c4OC)sc23)cn1
IC50 (Blood): 1100 nM

Second part, led by results:

IC50 (Blood): 180 nM
IC50 [1]: 16 nM
IC50 [2]: 230 nM
clearance [5]: 4 mL/min/kg
Cmax [6]: 2400 ng/mL
bioavailability [7]: 51%
SMILES: COc1c(NC(=O)c2cc3cccc(NC(=O)c4ccc(NC5CC5)nc4)c3s2)cc(C(C)(C)C)cc1NS(C)(=O)=O
inhibition in vivo at 10 mg/kg (Mus musculus [3]): 98%
inhibition in vivo at 3 mg/kg (Mus musculus [4]): 80%

IC50 (Blood): 250 nM
SMILES: COc1c(NC(=O)c2cc3cccc(NC(=O)c4ccc(NCCN5CCOCC5)nc4)c3n2C)cc(C(C)(C)C)cc1NS(C)(=O)=O

IC50 (Blood): 550 nM
SMILES: COc1c(NC(=O)c2cc3cccc(NC(=O)c4ccc(NCCN5CCOCC5)nc4)c3s2)cc(C(C)(C)C)cc1NS(C)(=O)=O

IC50 (Blood): 140 nM
clearance [5]: 5 mL/min/kg
Cmax [6]: 14000 ng/mL
bioavailability [7]: 51%
SMILES: COc1c(NC(=O)c2cc3cccc(NC(=O)c4ccc(NC5CC5)nc4)c3n2C)cc(C(C)(C)C)cc1NS(C)(=O)=O
inhibition in vivo at 10 mg/kg (Mus musculus [3]): 75%
inhibition in vivo at 3 mg/kg (Mus musculus [4]): 60%

IC50 (Blood): 160 nM
SMILES: COCCNc1ccc(C(=O)Nc2cccc3cc(C(=O)Nc4cc(C(C)(C)C)cc(NS(C)(=O)=O)c4OC)n(C)c23)cn1

IC50 (Blood): 500 nM
SMILES: CNc1ccc(C(=O)Nc2cccc3cc(C(=O)Nc4cc(C(C)(C)C)cc(NS(C)(=O)=O)c4OC)n(C)c23)cn1

IC50 (Blood): 430 nM
SMILES: COc1c(NC(=O)c2cc3cccc(NC(=O)c4ccc(N)nc4)c3s2)cc(C(C)(C)C)cc1NS(C)(=O)=O

IC50 (Blood): 150 nM
SMILES: COc1c(NC(=O)c2cc3cccc(NC(=O)c4ccc(NCC5CC5)nc4)c3n2C)cc(C(C)(C)C)cc1NS(C)(=O)=O

IC50 (Blood): 130 nM
SMILES: COCCNc1ccc(C(=O)Nc2cccc3cc(C(=O)Nc4cc(C(C)(C)C)cc(NS(C)(=O)=O)c4OC)sc23)cn1
